# Laboratory results from ChEMBL document CHEMBL1122273, “5-sulfamoylorthanilic acids, a sulfonamide series with salidiuretic activity” (J Med Chem, 1983).
# Tests used:
# [1] = Partion coefficient in octanol/H2O system at pH=7; assay type: physicochemical
# Summary of the method: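 Partition between octanol and Britton-Robinson buffer, measured across pH 0–13; value read at pH 7.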
# [2] = Solubility of compound in water was determined; assay type: physicochemical; settings: buffer
# [3] = tested on: Canis familiaris; assay: Saluretic activity in the dog measured as concentration of Na+ in urinary excretion (2 animals/dose) at (dose 0.1 mg/Kg, perorally); assay type: functional, Canis lupus familiaris, Urine
# Summary of the method: (§1)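 Male beagles trained to rest on a table and to accept stomach tube and catheter. Food withdrawn 24 h before, tap water ad libitum. Bladder emptied by catheter, then 20 mL/kg tap water by stomach tube. Catheterized hourly up to 8 h with 4 mL/kg water orally each time; first 2 h urine served as control. Oral dosing after second catheterization. Pooled 1–6 h urine; Na⁺/K⁺ by flame photometry, Cl⁻ argentometrically.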
# [4] = tested on: Canis familiaris; assay: Saluretic activity in the dog measured as concentration of Na+ in urinary excretion (2 animals/dose) at (dose 1.56 mg/Kg, perorally); assay type: functional, Canis lupus familiaris, Urine; summary of the method: as §1
# [5] = tested on: Canis familiaris; assay: Diuretic activity in the dog (2 animals/dose) at (dose 0.1 mg/Kg), when administered perorally; assay type: functional, Canis lupus familiaris, Urine
# Summary of the method: (§2)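 Trained male beagles, fasted 24 h with tap water ad libitum. Bladder emptied by catheter, then 20 mL/kg tap water by stomach tube, with 4 mL/kg water at each hourly catheterization up to 8 h. The first 2 h of urine served as control. Oral dosing came after the second catheterization, and 1–6 h urine was pooled. Na⁺ and K⁺ were measured by flame photometry, Cl⁻ argentometrically, in mequiv/kg.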
# [6] = tested on: Canis familiaris; assay: Diuretic activity in the dog (2 animals/dose) at (dose 0.4 mg/Kg), when administered perorally; assay type: functional, Canis lupus familiaris, Urine; summary of the method: as §2
# [7] = tested on: Canis familiaris; assay: Diuretic activity in the dog (2 animals/dose) at (dose 1.56 mg/Kg), when administered perorally; assay type: functional, Canis lupus familiaris, Urine; summary of the method: as §2
# [8] = tested on: Canis familiaris; assay: Saluretic activity in the dog measured as concentration of K+ in urinary excretion (2 animals/dose) at (dose 0.1 mg/Kg, perorally); assay type: functional, Canis lupus familiaris, Urine
# Summary of the method: (§3)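 Male beagles trained to the procedures, food withdrawn 24 h before, tap water ad libitum. Bladder emptied by catheter, then 20 mL/kg tap water by stomach tube, plus 4 mL/kg orally at each hourly catheterization up to 8 h. The first 2 h of urine served as control. Compound given orally after the second catheterization. Urine from 1–6 h post-dose pooled; Na⁺ and K⁺ by flame photometry, Cl⁻ argentometrically, in mequiv/kg.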
# [9] = tested on: Canis familiaris; assay: Saluretic activity in the dog measured as concentration of K+ in urinary excretion (2 animals/dose) at (dose 0.4 mg/Kg, perorally); assay type: functional, Canis lupus familiaris, Urine; summary of the method: as §3
# [10] = tested on: Canis familiaris; assay: Saluretic activity in the dog measured as concentration of K+ in urinary excretion (2 animals/dose) at (dose 1.56 mg/Kg, perorally); assay type: functional, Canis lupus familiaris, Urine; summary of the method: as §3
# [11] = tested on: Canis familiaris; assay: Saluretic activity in the dog measured as concentration of Cl - in urinary excretion (2 animals/dose) at (dose 0.1 mg/Kg, perorally); assay type: functional, Canis lupus familiaris, Urine; summary of the method: as §3
# [12] = tested on: Canis familiaris; assay: Saluretic activity in the dog measured as concentration of Cl - in urinary excretion (2 animals/dose) at (dose 1.56 mg/Kg, perorally); assay type: functional, Canis lupus familiaris, Urine; summary of the method: as §3
# [13] = tested on: Canis familiaris; assay: Saluretic activity in the dog measured as concentration of Cl - in urinary excretion (2 animals/dose) at (dose 0.4 mg/Kg, perorally); assay type: functional, Canis lupus familiaris, Urine; summary of the method: as §3
# [14] = tested on: Canis familiaris; assay: Urinary excretion collected at 1-24 hr time after oral administration in dog (four animals per dose) at dose 0.39 mg/kg.; assay type: functional, Canis lupus familiaris, Urine
# Summary of the method: (§4)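 Trained male beagles, four per dose, fasted 24 h with tap water ad libitum. After bladder emptying, given 20 mL/kg tap water by stomach tube, then 4 mL/kg at each hourly catheterization; 2 h control collection, then oral dosing. Urine volume and Na⁺ (flame photometry) reported for 1–6, 7–24 and 1–24 h post-dose periods.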
# [15] = tested on: Canis familiaris; assay: Urinary excretion collected at 1-24 hr time after oral administration in dog (four animals per dose) at dose 1.56 mg/kg.; assay type: functional, Canis lupus familiaris, Urine; summary of the method: as §4
# [16] = tested on: Canis familiaris; assay: Urinary excretion collected at 1-6 hr time after oral administration in dog (four animals per dose) at dose 0.39 mg/kg.; assay type: functional, Canis lupus familiaris, Urine; summary of the method: as §4
# [17] = tested on: Canis familiaris; assay: Urinary excretion collected at 1-6 hr time after oral administration in dog (four animals per dose) at dose 1.56 mg/kg.; assay type: functional, Canis lupus familiaris, Urine; summary of the method: as §4
# [18] = tested on: Canis familiaris; assay: sodium excretion collected at 1-6 hr time after oral administration in dog (four animals per dose) at dose 1.56 mg/kg.; assay type: functional, Canis lupus familiaris; summary of the method: as §4
# [19] = tested on: Canis familiaris; assay: sodium excretion collected at 7-24 hr time after oral administration in dog (four animals per dose) at dose 6.25 mg/kg.; assay type: functional, Canis lupus familiaris; summary of the method: as §4
# [20] = species: Rattus norvegicus; assay: Diuretic activity in the rats, determined by a modified Lipschitz test; assay type: functional, Urine
# Summary of the method: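 Modified Lipschitz test: rats deprived of water 24 h, grouped in threes of similar weight in diuresis funnels. Oral dose of 50 mg/kg, suspended in 2% starch solution, by stomach tube.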
# [21] = species: Rattus norvegicus; assay: Saluretic activity in the rat measured as concentration of chloride in urine; assay type: functional
# Summary of the method: (§5)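 Rats deprived of food 24 h, water ad libitum, dosed 50 mg/kg by stomach tube as suspension in 2% starch, no extra water load. Groups of three in diuresis funnels; urine over first 5 h collected. Na⁺ and K⁺ by flame photometry, Cl⁻ argentometrically; expressed as mequiv/kg.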
# [22] = species: Rattus norvegicus; assay: Saluretic activity in the rat measured as concentration of K+ in urine; assay type: functional; summary of the method: as §5
# [23] = It is the ratio, measured as saluretic activity in the dog as concentration of Cl- in urinary excretion (dose 0.1 mg/Kg, perorally) to that of (Na+)+(K+); assay type: functional, Urine; summary of the method: as §2
# [24] = It is the ratio, measured as saluretic activity in the dog as concentration of Na+ in urinary excretion (dose 0.1 mg/Kg, perorally) to that of K; assay type: functional, Urine; summary of the method: as §2
# [25] = It is the ratio, measured as saluretic activity in the dog as concentration of Na+ in urinary excretion (dose 0.4 mg/Kg, perorally) to that of K; assay type: functional, Urine; summary of the method: as §2
# [26] = species: Rattus norvegicus; assay: Saluretic activity in the rat measured as concentration of Na+ in urine; assay type: functional; summary of the method: as §5
# [27] = Dissociation constant, pK1 was determined using sodium salt
# [28] = Dissociation constant, pK2 was determined using sodium salt
# [29] = tested on: Canis familiaris; assay: Saluretic activity in the dog measured as concentration of Na+ in urinary excretion (2 animals/dose) at (dose 0.4 mg/Kg, perorally); assay type: functional, Canis lupus familiaris, Urine; summary of the method: as §1
# [30] = tested on: Canis familiaris; assay: sodium excretion collected at 1-24 hr time after oral administration in dog (four animals per dose) dosed at 0.39 mg/kg.; assay type: functional, Canis lupus familiaris; summary of the method: as §4
# [31] = tested on: Canis familiaris; assay: Urinary excretion collected at 1-6 hr time after oral administration in dog (four animals per dose) dosed at 0.39 mg/kg.; assay type: functional, Canis lupus familiaris, Urine; summary of the method: as §4
# [32] = tested on: Canis familiaris; assay: urinary excretion collected at 1-24 hr time after oral administration in dog (four animals per dose) dosed at 0.05 mg/kg.; assay type: functional, Canis lupus familiaris, Urine
# Summary of the method: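 Trained male beagles, four per dose, fasted 24 h with tap water ad libitum. The bladder was emptied by catheter, then 20 mL/kg tap water was given by stomach tube. Dogs were catheterized hourly with 4 mL/kg water orally each time, and the first 2 h served as control. Compound was given orally after the second catheterization. Urine volume and flame-photometric Na⁺ were measured over 1-6, 7-24 and 1-24 h.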
# [33] = It is the ratio, measured as saluretic activity in the dog as concentration of Cl- in urinary excretion (dose 0.4 mg/Kg, po) to that of (Na+)+(K+); assay type: functional, Urine; summary of the method: as §2
Compound,Partition coefficient [1],Solubility [2] [%],Saluretic activity [3] [m equiv 6hr-1 kg-1],Saluretic activity [4] [m equiv 6hr-1 kg-1],Diuretic activity [5] [ml kg-1 6hr-1],Diuretic activity [6] [ml kg-1 6hr-1],Diuretic activity [7] [ml kg-1 6hr-1],Saluretic activity [8] [m equiv 6hr-1 kg-1],Saluretic activity [9] [m equiv 6hr-1 kg-1],Saldiuretic activity [11] [m equiv 6hr-1 kg-1],Saldiuretic activity [12] [m equiv 6hr-1 kg-1],Saldiuretic activity [13] [m equiv 6hr-1 kg-1],Diuretic activity [20] [mL/kg],Saluretic activity [21] [m equiv 5hr-1 kg-1],Saluretic activity [22] [m equiv 5hr-1 kg-1],Ratio [23],Ratio [24],Ratio [25],Saluretic activity [26] [m equiv 5hr-1 kg-1],pKa [27],also measured
NS(=O)(=O)c1cc(S(=O)(=O)[O-])c(NCc2ccco2)cc1Oc1ccccc1.[Na+],0.12,20,1.19,4.89,30,36.4,71.4,0.15,0.34,0.27,5.47,1.65,4.1,9.6,2.1,0.8,1.2,3.5,7,0.5,Saluretic activity [10]: 1 m equiv 6hr-1 kg-1; Urinary excretion [14]: 50.9 mL/kg; Urinary excretion [15]: 78.9 mL/kg; Urinary excretion [16]: 41.6 mL/kg; Urinary excretion [17]: 61.1 mL/kg; Na+ excretion [18]: 4.97 mequiv kg-1; Na+ excretion [19]: 1.98 mequiv kg-1; pKa [28]: 10.2
CN(c1ccccc1)c1cc(NCc2ccco2)c(S(=O)(=O)[O-])cc1S(N)(=O)=O.[Na+],0.28,4,3.08,5.74,54.3,75.3,69.4,0.72,1.28,3.99,6.79,6.34,4.6,9.4,2.4,1.1,4.3,4.1,8.2,1,Saldiuretic activity [10]: 1.17 m equiv 6hr-1 kg-1; Saluretic activity [29]: 5.26 m equiv 6hr-1 kg-1; Na+ excretion [30]: 5.81 mequiv kg-1; Urinary excretion [31]: 75.3 mL/kg; Urinary excretion [32]: 50.6 mL/kg; Ratio [33]: 1; pKa [28]: 10.5
